We go through one compound from ChEMBL document CHEMBL1158703, “Psychopharmacological profile of the alkaloid psychollatine as a 5HT2A/C serotonin modulator” (2005).

SMILES strings stand for the structures. Activity calls are given as the source filed them.

Assay [1] concerns Mus musculus. In words: Anxiolytic activity against CF1 mouse assessed as increase in latency to enter in the dark compartment 7.5 mg/kg in presence of ritanserin for 5 mins. The format is functional, organism-based. Also on record: dose 7.5 mg/kg. The method, boiled down:
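Male CF1 mice received ritanserin 2 mg/kg i.p. (in 10% DMSO) 30 min before the test drug at 7.5 mg/kg i.p. The light/dark test followed 30 min later, scoring latency to first entry and time in the light compartment. Values are mean ± SEM (N = 8-10), analysed by one-way ANOVA/SNK.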

For assay [2], the system named is Mus musculus. In words: Potentiation of pentobarbital-induced sleeping time in CF1 mouse at 100 mg/kg. The arrangement: dose 100 mg/kg. The format is functional, organism-based. The method, boiled down:
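Male CF1 mice (N = 9-12) were dosed i.p. and given sodium pentobarbital 40 mg/kg i.p. 30 min later. Sleeping time was recorded as the interval from loss to recovery of the righting reflex. Values are mean ± SEM, analysed by ANOVA against controls.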

In assay [3] the test system is Mus musculus. In words: Anxiolytic activity against CF1 mouse assessed as suppression of oxotremorine-treated tremors at 30 mg/kg. The arrangement: dose 30 mg/kg. The class given is functional, organism-based. Summed up:
(§1)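 Male CF1 mice were given the test drug i.p. in saline 30 min before oxotremorine 0.5 mg/kg. Each mouse was then placed alone in an acrylic cage for observation of tremor. Values are median (interquartile range), analysed by Kruskal–Wallis then Mann–Whitney U against saline + oxotremorine.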

For assay [4], the system named is Mus musculus. Briefly: Anxiolytic activity against CF1 mouse assessed as suppression of oxotremorine-treated tremors at 10 mg/kg. The format is functional, organism-based. Also on record: dose 10 mg/kg. The method, boiled down:
as §1

Assay [5] deals with Mus musculus. In words: […] of CF1 mouse assessed as reduction in step down latency at 10 mg/kg by passive avoidance test. The format is functional.
The subject of assay [6] is Mus musculus. In words: Effect on locomotory activity in CF1 mouse assessed as reduction in spontaneous activity at 100 mg/kg. Also on record: dose 100 mg/kg. The format is functional, organism-based. Summed up:
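Male CF1 mice were habituated 10 min in photocell activity cages, then dosed i.p. (n = 10-16). Thirty minutes later crossings were recorded over 15 min. Values are mean ± SEM, analysed by one-way ANOVA then SNK.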

In assay [7] the test system is Mus musculus. In words: Anxiolytic activity against CF1 mouse assessed as increase in number of head dips at 15 mg/kg after 30 mins by hole-board assay. The format is functional, organism-based. The arrangement: dose 15 mg/kg. The method, boiled down:
(§2)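 Hole-board set 15 cm high and divided into 16 squares, with photocells counting head-dips. Male CF1 mice were dosed i.p. and placed centrally 30 min later under dim light. Over 5 min, head-dips, rearings and squares crossed were counted. Values are mean ± SEM (N = 15), analysed by one-way ANOVA then SNK.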

Assay [8] relates to Mus musculus. In words: Anxiolytic activity against CF1 mouse assessed as increase in number of crossings at 15 mg/kg after 30 mins by hole-board assay. The format is functional, organism-based. Also on record: dose 15 mg/kg. The method, boiled down: as §2
Assay [9] concerns Mus musculus. Briefly: Anxiolytic activity against CF1 mouse assessed as increase in number of crossings at 7.5 mg/kg after 30 mins in presence of ritanserin by hole-board assay. The class given is functional, organism-based. Also on record: dose 7.5 mg/kg. Summed up: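 Male CF1 mice received ritanserin 2 mg/kg i.p. in 10% DMSO 30 min before the test drug at 7.5 mg/kg i.p. The 5 min hole-board session began 30 min later, counting head-dips, crossings and rearings. Values are mean ± SEM (N = 8-14), analysed by ANOVA/SNK.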

Assay [10] concerns Mus musculus. Briefly: Antidepressant activity in CF1 mouse assessed as decrease in duration of immobility at 3 mg/kg during final 4 mins of the 6 mins session by forced swimming test. The format is functional. Summed up:
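Male adult CF1 mice given i.p. doses in saline (pH 7.0), N = 10. Each mouse swam 6 min in a 30 cm-diameter cylinder holding 20 cm of water at 25 ± 1 °C. Immobility was timed over the last 4 min. Values are mean ± SEM, analysed by ANOVA against saline.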

The subject of assay [11] is Mus musculus. Briefly: Effect on long term memory of CF1 mouse assessed as reduction in step down latency at 100 mg/kg by passive avoidance test. The class given is functional. Summed up:
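Step-down inhibitory avoidance in male CF1 mice dosed i.p. immediately after training, during which a 0.3 mA foot shock for 15 s followed stepping down. Test step-down latency was recorded 24 h later without shock, with a 300 s cutoff. N = 20 per group; values are median (interquartile range).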

Regarding `COC(=O)C1=CO[C@@H](O[C@H]2O[C@H](CO)[C@@H](O)[C@H](O)[C@H]2O)[C@@H]2C([C@@H]3NCCc4c3[nH]c3ccccc43)=CC[C@H]12` [PSYCHOLLATINE], the outcome in the assay on Mus musculus [1] and in the assay on Mus musculus [9] was inactive. In addition, the outcome with Mus musculus [2], with Mus musculus [3], in the assay with Mus musculus [4], in the assay with Mus musculus [6], in the assay with Mus musculus [7] and in the assay with Mus musculus [8] was Active. Moreover, the Activity is listed as 11.55 s in the assay with Mus musculus [5], 48.88 s in the assay with Mus musculus [10] and 9.5 s in the assay with Mus musculus [11].
